Measurements as given in ChEMBL document CHEMBL1145162, “6-aryl-8H-indeno[1,2-d]thiazol-2-ylamines: A1 adenosine receptor agonist allosteric enhancers having improved potency” (J Med Chem, 2005).

Tests used:
[1] = target: T1, Adenosine receptor A1 (Homo sapiens, UniProt P30542); test: Antagonist activity against adenosine A1 receptor; type: functional; parameters: concentration or dose not given beside the values
T1 sequence (P30542 whole entry): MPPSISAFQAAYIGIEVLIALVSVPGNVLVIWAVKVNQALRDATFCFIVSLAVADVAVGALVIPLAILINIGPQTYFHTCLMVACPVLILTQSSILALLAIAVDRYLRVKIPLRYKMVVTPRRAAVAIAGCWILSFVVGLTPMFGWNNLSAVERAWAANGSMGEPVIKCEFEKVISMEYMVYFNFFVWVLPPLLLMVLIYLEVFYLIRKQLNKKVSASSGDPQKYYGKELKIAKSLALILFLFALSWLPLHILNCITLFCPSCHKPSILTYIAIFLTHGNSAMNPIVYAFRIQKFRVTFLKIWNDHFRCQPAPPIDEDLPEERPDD
Procedure, shortened: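 Equilibrium binding on CHO-K1 hA1AR membranes (15 μg) in 10 mM HEPES pH 7.4, 1 mM EDTA, 1 U/mL adenosine deaminase, 4 nM [3H]CPX. Mixed with an equal volume of 200 μM enhancer in HEPES–10% DMSO; 200 μM NECA for nonspecific binding. Incubated 3 h at room temperature, then filtered.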

[2] = target: T2, Adenosine receptor A1 (Homo sapiens) (UniProt P30542); test: (§1) In vitro allosteric enhancer (AE) activity for adenosine A1 receptor at 50 uM
T2 sequence (whole entry): T1 sequence (P30542 whole entry)
Procedure, shortened: (§2)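 Single-point screen on membranes from CHO-K1 cells stably expressing hA1AR. Candidate enhancer was added at 50 μM final for 5 min. Dissociation was then started with 8-cyclopentyltheophylline plus GTPγS and run 10 min. Score = % specific agonist binding remaining; two to three assays, each in triplicate.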

[3] = target: T3, Adenosine receptor A3 (Homo sapiens) (UniProt P0DMS8); test: In vitro allosteric enhancer (AE) activity for adenosine A3 receptor at 50 uM
T3 sequence (whole entry): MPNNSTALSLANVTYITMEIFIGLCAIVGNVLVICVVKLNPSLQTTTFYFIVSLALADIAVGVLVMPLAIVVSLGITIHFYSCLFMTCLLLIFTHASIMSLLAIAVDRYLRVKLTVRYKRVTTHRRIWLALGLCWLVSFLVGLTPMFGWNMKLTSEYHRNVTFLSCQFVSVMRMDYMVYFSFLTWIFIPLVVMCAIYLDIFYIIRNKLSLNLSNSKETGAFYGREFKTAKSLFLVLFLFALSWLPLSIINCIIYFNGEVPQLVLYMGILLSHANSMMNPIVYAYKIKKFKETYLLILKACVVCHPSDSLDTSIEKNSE

[4] = target: Adenosine receptor A2a (Homo sapiens) (UniProt P29274); test: In vitro allosteric enhancer (AE) activity for adenosine A2A receptor at 50 uM
[5] = target: T2, Adenosine receptor A1 (Homo sapiens); test: Allosteric enhancer activity against adenosine A1 receptor
[6] = target: T2, Adenosine receptor A1 (Homo sapiens); test: as §1; procedure, shortened: as §2; remark: listed apart in the source
[7] = target: T2, Adenosine receptor A1 (Homo sapiens); test: Inhibition of human adenosine receptor A1 at 10 uM
Procedure, shortened: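 CHO-K1 hA1AR membranes at 0.5 mg/mL in 10 mM HEPES pH 7.4 with 1 mM EDTA, 1 U/mL adenosine deaminase, 5 mM MgCl2 and 2 nM [3H]CPX. Mixed 1:1 with buffer containing 20 μM enhancer. Equilibrium 3 h at room temperature; 100 μM NECA defined nonspecific binding. Inhibition expressed relative to control specific binding; duplicate assays.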

[8] = target: T3, Adenosine receptor A3 (Homo sapiens); test: Inhibition of human adenosine receptor A3 at 10 uM
[9] = target: T2, Adenosine receptor A1 (Homo sapiens); test: Allosteric enhancer (AE) activity against human adenosine A1 receptor at 50 uM; procedure, shortened: as §2
[10] = target: T4, Adenosine receptor A1 (Rattus norvegicus) (UniProt P25099); test: Allosteric enhancer (AE) activity against rat adenosine A1 receptor
T4 sequence (whole entry): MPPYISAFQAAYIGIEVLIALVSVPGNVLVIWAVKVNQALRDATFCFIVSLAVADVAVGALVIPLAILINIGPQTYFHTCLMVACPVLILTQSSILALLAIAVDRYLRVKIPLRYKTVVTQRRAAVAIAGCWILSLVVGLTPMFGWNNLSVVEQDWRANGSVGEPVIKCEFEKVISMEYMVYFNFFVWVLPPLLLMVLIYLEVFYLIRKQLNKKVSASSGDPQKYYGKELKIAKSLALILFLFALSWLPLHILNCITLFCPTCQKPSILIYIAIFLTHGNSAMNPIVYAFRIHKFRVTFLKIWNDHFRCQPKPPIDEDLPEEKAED

[11] = target: T2, Adenosine receptor A1 (Homo sapiens); test: as §1; procedure, shortened: as §2; remark: listed apart in the source
[12] = target: T2, Adenosine receptor A1 (Homo sapiens); test: In vitro allosteric enhancer (AE) activity for adenosine A1 receptor maximal score from curve fitting

Sequence of Adenosine receptor A2a (Homo sapiens) (P29274 whole entry): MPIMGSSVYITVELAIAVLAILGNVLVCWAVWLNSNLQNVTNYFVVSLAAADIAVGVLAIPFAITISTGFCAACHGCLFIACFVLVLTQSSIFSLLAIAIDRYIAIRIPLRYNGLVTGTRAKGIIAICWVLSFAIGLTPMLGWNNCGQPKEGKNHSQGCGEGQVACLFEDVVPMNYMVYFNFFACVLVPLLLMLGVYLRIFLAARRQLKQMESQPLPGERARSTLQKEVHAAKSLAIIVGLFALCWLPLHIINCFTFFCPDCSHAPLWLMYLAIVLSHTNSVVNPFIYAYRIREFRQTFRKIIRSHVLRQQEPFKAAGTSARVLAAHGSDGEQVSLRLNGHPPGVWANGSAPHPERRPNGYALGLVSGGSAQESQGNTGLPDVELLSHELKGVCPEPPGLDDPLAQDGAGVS

Structure (SMILES) | Inhibition [1] | EC50 [5] | inhibition [7] | inhibition [8] | Alloste ic enhan er (AE) [2] | Alloste ic enhan er (AE) [3] | Alloste ic enhan er (AE) [4] | Alloste ic enhan er (AE) [6] | Alloste ic enhan er (AE) [9] | Alloste ic enhan er (AE) [10] | Alloste ic enhan er (AE) [11] | Allosteric enhancer (AE) [12]
CN(C)c1ccc(-c2ccc3c(c2)Cc2sc(N)nc2-3)cc1 | 12.5% |  | 23.1% | 38.6% | 81% | 24.8% | 3.4% | 81.8% | 67.9% | 31.7% |  | 
Nc1nc2c(s1)Cc1cc(-c3ccc(O)cc3)ccc1-2 | 36.7% | > 10 µM |  |  | 4% | 1% | 0% |  |  |  |  | 
COc1ccc(-c2ccc3c(c2)Cc2sc(N)nc2-3)cc1 | 13.3% |  | 25.2% | 37.6% | 87% | 18% | 0% |  | 72% | 32.3% | 90.2% | 
Nc1nc2c(s1)Cc1cc(-c3cccc4ccccc34)ccc1-2 | > 13% | 3 µM |  |  | 61.2% | 4.2% | 0% |  |  |  |  | 65.6%
Nc1nc2c(s1)Cc1cc(-c3ccccc3[N+](=O)[O-])ccc1-2 | 8.3% | 6.3 µM |  |  | 40.1% | 0% | 0% |  |  |  |  | 49.7%
COc1ccc(-c2ccc3c(c2)Cc2sc(N)nc2-3)c(OC)c1OC | 18% | > 10 µM |  |  | 64.5% | 0% | 0.3% |  |  |  |  | 
Nc1nc2c(s1)Cc1cc(-c3cc4ccccc4o3)ccc1-2 |  |  |  |  | 51% | 11.9% | 0.8% |  |  |  |  | 
Nc1nc2c(s1)Cc1cc(-c3ccc(Cl)c(Cl)c3)ccc1-2 | 8% | > 10 µM |  |  | 45.3% | 0% | 0% |  |  |  |  | 22.6%
Nc1nc2c(s1)Cc1cc(-c3ccc4c(c3)OCO4)ccc1-2 | 11.6% |  | 10.5% | 22.5% | 82% | 2.9% | 0% |  | 90.7% | 48.8% |  | 91%
Nc1nc2c(s1)Cc1cc(-c3ccsc3)ccc1-2 |  |  |  |  | 68.8% | 3.8% | 0% |  |  |  |  | 
COc1ccc2cc(-c3ccc4c(c3)Cc3sc(N)nc3-4)ccc2c1 |  |  |  |  | 24.4% | 0% | 0% |  |  |  |  | 
Nc1nc2c(s1)Cc1cc(-c3ccc(F)cc3)ccc1-2 | > 10% | > 10 µM |  |  | 54.4% | 11.8% | 0% |  |  |  |  | 
Nc1nc2c(s1)Cc1cc(-c3ccc4ccccc4c3)ccc1-2 | > 4.2% | > 10 µM |  |  | 38.6% | 4.5% | 0% |  |  |  |  | 
Nc1nc2c(s1)Cc1cc(-c3ccccc3Cl)ccc1-2 | > 10% | > 10 µM |  |  | 36.7% | 0% | 0% |  |  |  |  | 
Nc1nc2c(s1)Cc1cc(-c3ccccc3)ccc1-2 | > 10% | > 10 µM |  |  | 8.2% | 1.6% | 0% |  |  |  |  | 
Nc1nc2c(s1)Cc1cc(-c3cccs3)ccc1-2 |  |  |  |  | 32% | 1.8% | 0% |  |  |  |  | 
COc1cc(-c2ccc3c(c2)Cc2sc(N)nc2-3)cc(OC)c1OC | 11.8% | > 10 µM |  |  | 23.3% | 0.8% | 0% |  |  |  |  | 
COc1ccc(-c2ccc3c(c2)Cc2sc(N)nc2-3)c(OC)c1 | 16% | > 10 µM |  |  | 73% | 1.9% | 0% |  |  |  |  | 

Now from value to compound, other results behind:

Inhibition [1] | EC50 [5] | inhibition [7] | inhibition [8] | Structure (SMILES) | Alloste ic enhan er (AE) [2] | Alloste ic enhan er (AE) [3] | Alloste ic enhan er (AE) [4] | Alloste ic enhan er (AE) [6] | Alloste ic enhan er (AE) [9] | Alloste ic enhan er (AE) [10] | Alloste ic enhan er (AE) [11] | Allosteric enhancer (AE) [12]
13.2% | > 10 µM |  |  | Nc1nc2c(s1)Cc1cc(-c3ccccc3F)ccc1-2 | 4.9% | 3.6% | 0% |  |  |  |  | 
 | > 10 µM |  |  | Cc1sc(N)c(C(=O)c2cccc(C(F)(F)F)c2)c1C | 20% | 5% | 0% |  |  |  |  | 
> 10% | > 10 µM |  |  | Nc1nc2c(s1)Cc1cc(-c3cccc(F)c3)ccc1-2 | 42.8% | 3.6% | 0% |  |  |  |  | 
> 8.7% | > 10 µM |  |  | Cc1cc(C)cc(-c2ccc3c(c2)Cc2sc(N)nc2-3)c1 | 10.5% | 0% | 0% |  |  |  |  | 
43.5% | > 10 µM |  |  | COc1ccccc1-c1ccc2c(c1)Cc1sc(N)nc1-2 | 38% | 1% | 0% |  |  |  |  | 
8.3% | > 10 µM |  |  | Nc1nc2c(s1)Cc1cc(-c3cccc([N+](=O)[O-])c3)ccc1-2 | 13% | 0% | 0% |  |  |  |  | 
19.3% | > 10 µM |  |  | COc1cccc(-c2ccc3c(c2)Cc2sc(N)nc2-3)c1 | 64% | 1.8% | 0% |  |  |  |  | 
> 10% | > 10 µM |  |  | Nc1nc2c(s1)Cc1cc(-c3cccc(Cl)c3)ccc1-2 | 22.7% | 1% | 0% |  |  |  |  | 
36.7% | > 10 µM |  |  | Nc1nc2c(s1)Cc1cc(-c3cccc(O)c3)ccc1-2 | 10% | 1% | 0% |  |  |  |  | 
> 10% | > 10 µM |  |  | Nc1nc2c(s1)Cc1cc(-c3cccc(C(F)(F)F)c3)ccc1-2 | 15.8% | 0% | 0% |  |  |  |  | 
> 10% | 5.1 µM |  |  | Nc1nc2c(s1)Cc1cc(-c3ccccc3C(F)(F)F)ccc1-2 | 50.1% | 6.6% | 0% |  |  |  |  | 57%
> 10% | 7.3 µM |  |  | Cc1ccc(C)c(-c2ccc3c(c2)Cc2sc(N)nc2-3)c1 | 47.7% | 0% | 0% |  |  |  |  | 51%
> 10% | > 10 µM |  |  | Nc1nc2c(s1)Cc1cc(-c3ccc(C(F)(F)F)cc3)ccc1-2 | 8.9% | 0% | 0% |  |  |  |  | 
34.4% | > 10 µM |  |  | Cc1ccccc1-c1ccc2c(c1)Cc1sc(N)nc1-2 | 36.6% | 0% | 0% |  |  |  |  | 
30.1% | > 10 µM |  |  | Cc1ccc(-c2ccc3c(c2)Cc2sc(N)nc2-3)cc1C | 52% | 0% | 0% |  |  |  |  | 
